MC4R ag barr = human MC4R agonism via beta-arrestin | P32245 | U2OS MC4R beta-arrestin complementation, luminescence; percent of melanotan II response, DMSO zero | activation, % at 8.9 µM | 360,000 compounds, 0.98% hits | AID 540308;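 active means activation above a per-plate cutoff, the mean activation of sample wells on that plate plus 3 SD, cut at about 8% in these data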
Target sequence (P32245 whole entry, looked up): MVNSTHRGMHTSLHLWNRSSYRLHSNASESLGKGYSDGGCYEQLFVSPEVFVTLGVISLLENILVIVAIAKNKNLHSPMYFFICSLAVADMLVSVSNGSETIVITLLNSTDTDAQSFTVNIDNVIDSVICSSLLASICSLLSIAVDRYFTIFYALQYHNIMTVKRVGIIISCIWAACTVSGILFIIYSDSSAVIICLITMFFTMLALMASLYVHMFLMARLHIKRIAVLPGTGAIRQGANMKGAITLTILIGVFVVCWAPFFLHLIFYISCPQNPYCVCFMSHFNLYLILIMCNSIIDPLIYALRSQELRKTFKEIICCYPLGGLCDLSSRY
PG9 Ab binder = binds the HIV-1 gp120 antibody PG9; TR-FRET gp120-PG9 antibody binding; inhibition, % at 6.7 µM; 360,000 compounds, 0.43% hits; in the data active means inhibition above about 8.5%
NR1D1 modulator = Rev-erb alpha (human) modulation. P20393. Rev-erbα–FITC-DNA binding, fluorescence polarization, 90 min. activity, % at 10 µM. 370,000 compounds, 0.79% hits. AID 1259318;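 active means activity above about 14%, limit read from the data; passing the limit was not always enough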;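 further: 0% = DMSO wells with 35 nM protein and 100% = DMSO wells with 750 nM protein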
MC4R antag cAMP = human MC4R antagonism in cAMP assay | AID 540295 | P32245 | inhibition, % at 6.5 µM | MC4R-expressing cells, MTII-stimulated cAMP, LANCE TR-FRET | 360,000 compounds, 0.48% hits;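 active means inhibition above its plate's cutoff, the mean of tested wells on that plate plus 3 SD, cut at about 29% in these data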;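 further: 0% = Melanotan II alone and 100% = Melanotan II plus saturating MCL0020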
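Material: U2OS-MC4R stable cell line | Reagent: Melanotan II challenge after compound preincubation | Doses: One concentration, 6.5 µM nominal | Incubation: 30-min compound preincubation, 1-h Melanotan II challenge, 1-h detection, room temperature | Signal: TR-FRET cAMP assay | Replicates: One well per compound, no replicates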
NR2E3 ag-1 = agonists of human NR2E3 nuclear receptor; Q9Y5X4; CHO-S Gal4-NCOR/VP16-NR2E3 two-hybrid, luciferase; 360,000 compounds, 0.35% hits; AID 602229; inhibition of corepressor binding, % at 3.98 µM;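 active means inhibition above the mean of all tested compounds plus 3 SD, cut at about 70% in these data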;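 further: 0% = DMSO with NR2E3 transfected cells and 100% = cells lacking NR2E3 construct; higher means lower luciferase signal from less NR2E3 corepressor binding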
NR2E3 ag-2 = agonists of human nuclear receptor NR2E3 | inhibition of corepressor binding, % at 4.78 µM | GST-NR2E3/biotin-RetCOR TR-FRET, 1536-well | AID 2300 | 320,000 compounds, 0.12% hits;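 active means percent inhibition above the cutoff of mean plus 3 SD of all tested compounds, set per screening campaign, cut at about 20% in these data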;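 further: 0% = DMSO wells and 100% = biotin wells as full block of FRET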
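Assay system: NR2E3–RetCOR corepressor complex. Quantity: 1.35 nM GST-NR2E3. Buffer or medium: pH 7.5 Tris-based buffer. Reagent: biotinylated RetCOR corepressor at 7 nM final. Schedule: 5 h at 4 °C. Detection: TR-FRET, emission read at 617 and 671 nm. Replicates: one well per compound, singlicate testing.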
cAMP nonselect = U2OS forskolin cAMP inhibition counter-screen | AID 602193 | inhibition, % at 6.5 µM | 1,600 compounds, 26% hits | shares compounds with MC4R antag cAMP | parental U2OS, LANCE TR-FRET;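 active means mean inhibition over triplicates above the low-control well mean plus 3 SD, set per campaign, cut at about 13% in these data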;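 further: signal is single emission at 671 nm which falls as cellular cAMP rises; 0% = forskolin-stimulated wells and 100% = buffer without forskolin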
MC4R antag conf = human MC4R cAMP antagonism confirmation; shares compounds with MC4R antag cAMP; MC4R-expressing cells, MTII-stimulated cAMP, TR-FRET; inhibition, % at 6.5 µM; 1,600 compounds, 27% hits; AID 602195; in the data active means inhibition above about 29%;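 further: 0% = agonist stimulated wells alone and 100% = agonist stimulated wells plus saturating reference antagonist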
* hit, by the source's call; · = no result shown. Only some compounds are listed: those with a hit (about 2.7% of all), similar ones and a draw of the others.

SMILES | MC4R ag barr | PG9 Ab binder | NR1D1 modulator | MC4R antag cAMP | NR2E3 ag-1 | NR2E3 ag-2 | cAMP nonselect | MC4R antag conf
COc1cc(C(=O)Nc2nccs2)ccc1OCc1c(C)noc1C | 4 | 2 | 0 | 14 | -35 | 4 | · | ·
COc1ccc(-c2cc(C(=O)OCC(=O)N3CCCCC3)c3ccccc3n2)cc1OC | 0 | 1 | 0 | 37* | -18 | · | 3 | 15
CCCCN(Cc1ccco1)C(=O)C1CCCN(c2ncnc3c2nc2n3CCCCC2)C1 (centres undefined) | 1 | 0 | -4 | 32* | -41 | 2 | -2 | 9
CCCCNC(=O)C1(N2C(=O)c3ccccc3C2=O)CCCC1 | -2 | -2 | -7 | -5 | -1 | · | · | ·
Cc1ccc(NC(=O)CNC(=O)N2CC(=O)Nc3ccccc32)cc1F | 1 | -1 | 0 | 5 | -20 | 2 | · | ·
COC(=O)C(Cc1ccc(O)cc1)NC(=O)c1ccccc1 (centres undefined) | 0 | 2 | 0 | 49* | 0 | -2 | 16* | 41*
CCOC(=O)N1CCN(CCC(=O)c2ccc(OC)cc2)CC1 | -4 | 1 | 1 | 33* | -16 | -1 | 10 | 22
O=C(Nc1sc2c(c1C(=O)NCC1CCCO1)CCCC2)c1cccs1 (centres undefined) | 1 | 3 | 3 | 31* | -35 | 2 | 3 | 15
CCNC(=O)Nc1ccc2c(c1)C(=O)N(C)[C@H]1CC[C@@H](CC(=O)OC)O[C@H]1CO2 | · | · | -5 | · | · | · | · | ·
O=S(=O)(c1cccc(Cn2nnc(-c3ccccc3)n2)c1)N1CCOCC1 | -1 | 0 | 2 | 9 | 36 | · | · | ·
CCc1ccccc1N(CC(=O)NCc1ccco1)C(=O)CCC(=O)Nc1ccccn1 | 4 | -1 | 0 | 31* | 9 | 5 | -2 | -12
COc1ccc2c(C)cc(SCC(=O)c3ccc4c(c3)OCO4)nc2c1 | 3 | -1 | 3 | -1 | 8 | 4 | · | ·
Cc1ccc(-c2c(CC(=O)O)c(C)nc3sc4c(c23)CCCC4)cc1 | -1 | 0 | 5 | 29* | -16 | -1 | 2 | -1
Cc1ccc(S(=O)(=O)NCC(=O)OCC(=O)Nc2ccccc2OC(F)F)cc1 | -1 | -3 | -2 | 33* | -15 | -2 | 13* | 29*
CC(C)c1ccc(NC(=O)CSc2nc3ccsc3c(=O)n2CCC(=O)O)cc1 | 1 | -1 | -1 | 35* | 10 | 2 | 2 | 4
Nc1nnc(-c2ccc(Cl)cc2Cl)s1 | -2 | -2 | -7 | 30* | -41 | 0 | 2 | 2
S=c1[nH]nc(-c2ccc3ccccc3n2)n1-c1cc(Cl)cc(Cl)c1 | 4 | 1 | 1 | 32* | -30 | 15 | 12 | 28
CCCCc1c(C)nc2c(OC)cccc2c1SCCC(=O)O | 0 | 1 | 1 | 11 | 5 | 3 | · | ·
CCc1ccc(NC(=O)C(=O)NCCN2CCN(S(=O)(=O)c3ccccc3)CC2)cc1 | 0 | 2 | -2 | 32* | -12 | 5 | 4 | 8
COc1ccc(OC(=O)N2C/C(=C/c3ccccc3)C(=O)/C(=C\c3ccccc3)C2)cc1 | -1 | 3 | 1 | 33* | -17 | · | 15* | 10
COc1ccccc1CNC(=O)c1oc2ccc(S(=O)(=O)N3CCCC3)cc2c1C | 0 | · | · | 29* | 21 | -2 | 4 | 12
CCN(c1ccccc1)S(=O)(=O)c1ccc(NC(=O)c2nc(S(C)(=O)=O)ncc2Cl)cc1 | -3 | · | · | 60* | 10 | -5 | 24* | 46*
O=C(Nc1ccc(F)c(Cl)c1)c1ccc2sc([C@H]3C[C@H](O)[C@@H](CO)O3)nc2c1 | 0 | -1 | 2 | -1 | -92 | · | · | ·
Cc1ccc(/C=C2\SC(=S)N(Cc3ccccc3)C2=O)o1 | -1 | 0 | -1 | -7 | -6 | -1 | · | ·
Cc1nc(=S)c2ccccc2[nH]1 | 1 | -1 | -2 | 4 | 13 | 3 | · | ·
SMILES | MC4R ag barr | PG9 Ab binder | NR1D1 modulator | MC4R antag cAMP | NR2E3 ag-1 | NR2E3 ag-2 | cAMP nonselect | MC4R antag conf
CCCn1cnc2c(sc3nc4c(cc32)CSC(C)(C)C4)c1=O | 0 | 0 | -9 | 11 | -50 | 0 | · | ·
O=C(NCCNC(=O)c1ccccc1Cl)c1ccco1 | 0 | 2 | 2 | 14 | 0 | 2 | · | ·
COC(=O)c1ccc(/C=C/C(=O)OCC(=O)Nc2sccc2C(N)=O)cc1 | 4 | · | · | 36* | -37 | · | 15* | 29*
Nc1nc2cc3c(cc2cc1C(=O)NCc1cccnc1)OCO3 | · | -2 | 3 | · | · | · | · | ·
CCOC(=O)C1=CCN(S(=O)(=O)c2cccc(Cl)c2)C1c1cccc(Cl)c1 (centres undefined) | · | 1 | -6 | · | · | · | · | ·
CCOc1ccc(C(C)NC(=O)c2ccccc2OCc2c(C)noc2C)cc1OCC (centres undefined) | 1 | 0 | 0 | 7 | -17 | 3 | · | ·
CC(=O)c1ccc(S(=O)(=O)N2CCN(C(=O)CSc3ccc(C)c(C)c3)CC2)cc1 | 0 | 0 | -6 | 35* | -9 | -10 | -3 | 1
O=C(NNc1c2ccccc2nc2ccccc12)c1ccc(Cl)cc1 | -1 | -4 | 0 | 33* | -28 | 0 | -2 | -24
Cc1ccc(NC(=S)NNC(=S)Nc2ccc(C)cc2)cc1 | 3 | 1 | 3 | 1 | -29 | · | · | ·
CC(=O)NCC(c1cccs1)S(=O)(=O)c1ccc(F)cc1 (centres undefined) | 1 | 1 | -6 | 33* | -12 | 1 | 5 | 6
CCOC(=O)C1CCCN(C(=O)c2cccc([N+](=O)[O-])c2C)C1 (centres undefined) | 1 | 1 | -2 | 32* | -30 | 5 | -2 | 4
NS(=O)(=O)c1cccc(NC(=O)c2cccc3c(Br)cccc23)c1 | 1 | 3 | -1 | 43* | -16 | 4 | 3 | 7
CC1CCN(S(=O)(=O)c2ccc(C(=O)NCc3ccc4c(c3)OCO4)cc2)CC1 | 4 | 0 | -3 | 0 | 10 | 1 | · | ·
Cc1cccn2c(=O)c3cc(C(=O)NCCCn4ccnc4)n(C)c3nc12 | -1 | 0 | 4 | 6 | -4 | -1 | · | ·

Screening results (PubChem)
